From ChEMBL document CHEMBL1926574, “Synthesis and biological evaluation of a new series of 1,2,4-triazolo[1,5-a]-1,3,5-triazines as human A(2A) adenosine receptor antagonists with improved water solubility” (J Med Chem, 2011)

Key:
Adenosine receptor A1 = biological target: T1, Adenosine receptor A1 (Homo sapiens, UniProt P30542); assay: Displacement of [3H]DPCPX from human adenosine A1 receptor expressed in HEK293 cells by scintillation counting; format: cell-based
T1 sequence (P30542 whole entry): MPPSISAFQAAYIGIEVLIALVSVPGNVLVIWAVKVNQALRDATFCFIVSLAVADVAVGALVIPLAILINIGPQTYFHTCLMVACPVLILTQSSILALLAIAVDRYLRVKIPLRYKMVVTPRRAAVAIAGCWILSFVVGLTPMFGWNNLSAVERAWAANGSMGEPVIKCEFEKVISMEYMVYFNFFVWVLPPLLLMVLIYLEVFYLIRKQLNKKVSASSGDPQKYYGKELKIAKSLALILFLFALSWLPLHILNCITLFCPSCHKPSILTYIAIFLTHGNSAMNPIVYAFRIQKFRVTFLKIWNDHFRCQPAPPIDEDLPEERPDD

Adenosine receptor A2a = Adenosine receptor A2a (Homo sapiens, UniProt P29274); assay: Displacement of [3H]ZM241385 from human adenosine A2A receptor expressed in HEK293 cells by scintillation counting; format: cell-based
Adenosine receptor A3 = biological target: T2, Adenosine receptor A3 (Homo sapiens, UniProt P0DMS8); assay: Displacement of [I125]I-AB-MECA from human adenosine A3 receptor expressed in CHO cells by scintillation counting; format: cell-based
T2 sequence (P0DMS8 whole entry): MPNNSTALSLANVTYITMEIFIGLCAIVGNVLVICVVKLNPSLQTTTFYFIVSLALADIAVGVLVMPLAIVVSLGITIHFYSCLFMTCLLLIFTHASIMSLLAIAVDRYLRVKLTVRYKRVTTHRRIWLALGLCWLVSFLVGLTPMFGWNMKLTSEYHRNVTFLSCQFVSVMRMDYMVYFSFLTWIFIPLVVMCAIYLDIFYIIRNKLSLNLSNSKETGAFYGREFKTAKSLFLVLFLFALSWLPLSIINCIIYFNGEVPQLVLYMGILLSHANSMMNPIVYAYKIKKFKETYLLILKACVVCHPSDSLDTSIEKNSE

Adenosine receptor A2b = biological target: T3, Adenosine receptor A2b (Homo sapiens, UniProt P29275); assay: Antagonist activity at human recombinant adenosine A2B receptor expressed in CHO cells assessed as inhibition of NECA-stimulated adenylyl cyclase activity; format: functional, cell-based
T3 sequence (P29275 whole entry): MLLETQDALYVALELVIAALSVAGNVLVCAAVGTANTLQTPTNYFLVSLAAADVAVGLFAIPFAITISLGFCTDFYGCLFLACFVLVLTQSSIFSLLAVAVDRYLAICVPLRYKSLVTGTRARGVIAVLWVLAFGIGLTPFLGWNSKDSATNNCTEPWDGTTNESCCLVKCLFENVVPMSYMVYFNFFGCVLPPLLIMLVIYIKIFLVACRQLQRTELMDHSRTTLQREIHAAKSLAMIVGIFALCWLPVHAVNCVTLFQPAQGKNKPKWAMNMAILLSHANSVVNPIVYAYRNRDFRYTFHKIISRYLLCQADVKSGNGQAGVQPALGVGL
Outline: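 Membranes from CHO cells stably expressing the hA2B receptor were incubated 20 min with about 150,000 cpm [α-32P]ATP, without EGTA and NaCl. The read-out was antagonist concentration-dependent inhibition of NECA-stimulated adenylyl cyclase. IC50 was calculated with the Hill equation.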

Homo sapiens [1] = organism: Homo sapiens; assay: Selectivity ratio of Ki for human adenosine A1 receptor to Ki for human adenosine A2A receptor
Homo sapiens [2] = organism: Homo sapiens; assay: Selectivity ratio of Ki for human adenosine A3 receptor to Ki for human adenosine A2A receptor
[3] = biological target: T4, Adenosine receptor A1 (Homo sapiens) (UniProt P30542); assay: Antagonist activity at human adenosine A1 receptor; format: functional
T4 sequence (whole entry): T1 sequence (P30542 whole entry)

[4] = biological target: T5, Adenosine receptor A2b (Homo sapiens) (UniProt P29275); assay: Antagonist activity at human adenosine A2B receptor; format: functional
T5 sequence (whole entry): T3 sequence (P29275 whole entry)

[5] = biological target: T6, Adenosine receptor A3 (Homo sapiens) (UniProt P0DMS8); assay: Antagonist activity at human adenosine A3 receptor; format: functional
T6 sequence (whole entry): T2 sequence (P0DMS8 whole entry)

[6] = biological target: T6, Adenosine receptor A3 (Homo sapiens); assay: Displacement of [I125]I-AB-MECA from human adenosine A3 receptor expressed in CHO cells at 10 uM by scintillation counting; format: cell-based
[7] = biological target: T4, Adenosine receptor A1 (Homo sapiens); assay: Displacement of [3H]DPCPX from human adenosine A1 receptor expressed in HEK293 cells at 10 uM by scintillation counting; format: cell-based
[8] = biological target: T7, Adenosine receptor A1 (Rattus norvegicus) (UniProt P25099); assay: Antagonist activity at rat adenosine A1 receptor; format: functional
T7 sequence (whole entry): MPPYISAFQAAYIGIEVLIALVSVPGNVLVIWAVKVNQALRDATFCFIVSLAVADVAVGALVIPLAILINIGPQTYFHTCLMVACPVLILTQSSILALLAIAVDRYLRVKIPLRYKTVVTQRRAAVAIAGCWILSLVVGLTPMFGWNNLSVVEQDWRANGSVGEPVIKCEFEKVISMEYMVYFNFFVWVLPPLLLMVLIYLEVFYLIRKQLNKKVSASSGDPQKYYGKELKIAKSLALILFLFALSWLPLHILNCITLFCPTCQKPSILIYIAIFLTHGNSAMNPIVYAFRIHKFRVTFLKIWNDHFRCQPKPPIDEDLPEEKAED

Sequence of Adenosine receptor A2a (P29274 whole entry): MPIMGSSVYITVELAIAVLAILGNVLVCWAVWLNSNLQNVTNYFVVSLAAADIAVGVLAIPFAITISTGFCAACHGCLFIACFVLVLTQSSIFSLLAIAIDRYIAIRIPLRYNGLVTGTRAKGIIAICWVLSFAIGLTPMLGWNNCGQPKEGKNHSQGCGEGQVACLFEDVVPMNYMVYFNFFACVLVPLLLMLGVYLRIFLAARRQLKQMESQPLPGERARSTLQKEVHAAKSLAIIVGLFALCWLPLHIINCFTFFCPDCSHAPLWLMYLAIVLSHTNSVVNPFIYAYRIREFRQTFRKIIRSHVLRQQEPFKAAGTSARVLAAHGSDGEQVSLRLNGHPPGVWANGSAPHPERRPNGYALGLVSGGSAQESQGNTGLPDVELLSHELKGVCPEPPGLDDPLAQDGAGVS

INH [3] [nM]	Antagonist potency (inhibitory concentration) [4] [µM]	Antagonist potency [5] [µM]	INH [8] [nM]	Compound	Ki (Adenosine receptor A1) [µM]	Ki (Adenosine receptor A2a) [µM]	Ki (Adenosine receptor A3) [µM]	IC50 (Adenosine receptor A2b) [µM]	Ratio Ki (Homo sapiens [1])	Ratio Ki (Homo sapiens [2])	Activity [6] [%]	Activity [7] [%]
				Nc1nc(N2CCN(C(=O)Cc3ccc(Cl)cc3)CC2)nc2nc(-c3ccco3)nn12	0.991	0.0391	1.26	> 100	25	32		
562	> 10	0.000108		Cn1cc2c(nc(NC(=O)Cc3ccccc3)n3nc(-c4ccccc4)nc23)n1								
				Nc1nc(N2CCN(Cc3ccc(F)cc3)CC2)nc2nc(-c3ccco3)nn12	0.655	0.0523		> 10	12.5		71.3	
				CC(C)(C)OC(=O)N1CCN(c2nc(N)n3nc(-c4ccco4)nc3n2)CC1	5.4	0.021		> 10	257	400	56.6	
				Nc1nc(NC(=O)c2ccccc2)n2nc(-c3ccco3)nc2n1	1.8	0.0441		7.06	40		67.2	
				CC(C)(C)CC(=O)N1CCN(c2nc(N)n3nc(-c4ccco4)nc3n2)CC1		0.0111		> 100	900	> 900	41.9	53.1
				Nc1nc(N2CCN(C(=O)C(Cl)Cl)CC2)nc2nc(-c3ccco3)nn12		0.282		> 100			33.6	34.6
				NCCCCCNc1nc(N)n2nc(-c3ccco3)nc2n1	2.95	0.0901		> 10	33		49.9	
				Nc1nc(N2CCN(C(=O)c3ccc([N+](=O)[O-])cc3)CC2)nc2nc(-c3ccco3)nn12		0.212		> 100		40	50.9	35.5
				CC(C)(C)OC(=O)NCC1CCC(CNc2nc(N)n3nc(-c4ccco4)nc3n2)CC1 (configuration not stated)	3.89	0.0697		7.14	56		75.5	
				Nc1nc(N2CCN(Cc3ccc(Br)cc3)CC2)nc2nc(-c3ccco3)nn12	0.0867	0.0273		> 10	3.2	300	49.8	
				CC(C)(C)C(=O)N1CCN(c2nc(N)n3nc(-c4ccco4)nc3n2)CC1		0.0584		> 100			32.3	38.7
				CCCCC(=O)N1CCN(c2nc(N)n3nc(-c4ccco4)nc3n2)CC1		0.124		> 100			56.2	10.8
				Nc1nc(N)n2nc(-c3ccco3)nc2n1	1.41	0.16		11.1	9		36.4	
	> 100	0.17	557	CSc1nc(NC(=O)C(c2ccccc2)c2ccccc2)n2nc(-c3ccco3)nc2n1								
				Nc1nc(N2CCN(C(=O)Cc3ccccc3)CC2)nc2nc(-c3ccco3)nn12	3.51	0.0948		> 100	37		64.5	
				CC(C)(C)OC(=O)NCCNc1nc(NCCNC(=O)OC(C)(C)C)n2nc(-c3ccco3)nc2n1		4.36	8.49	> 100		1.9		7.4
				Nc1nc(N2CCN(Cc3ccc(Cl)cc3)CC2)nc2nc(-c3ccco3)nn12	0.22	0.102		> 30	2.1		66.8	
				Nc1nc(N2CCCC2)nc2nc(-c3ccco3)nn12	1.94	0.0591		> 30	33		75	
